Measured values published in paper PMC3021469 (Investigative radiology, 2010).

Key:
[1] = commercial extracellular fluid agent, on the order of; ref not given; cited from earlier work
[2] = target: human serum albumin (HSA) (Homo sapiens, UniProt P02768); format: physicochemical; conditions: albumin-bound; fit of variable temperature NMRD; (SD)
Method in brief: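 Samples were 0.1 mM Gd complex with 0.67 mM HSA (4.5% w/v) in pH 7.4 HEPES-buffered saline, Gd by ICP-MS. 1H NMRD profiles were recorded on a field-cycling relaxometer at 5, 15, 25 and 35 °C over 0.01–50 MHz (0.0002–1.2 T), with 22 points per curve. Variable-temperature profiles were fitted using a Lipari-Szabo treatment.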

Sequence of human serum albumin (HSA) (P02768 25-609): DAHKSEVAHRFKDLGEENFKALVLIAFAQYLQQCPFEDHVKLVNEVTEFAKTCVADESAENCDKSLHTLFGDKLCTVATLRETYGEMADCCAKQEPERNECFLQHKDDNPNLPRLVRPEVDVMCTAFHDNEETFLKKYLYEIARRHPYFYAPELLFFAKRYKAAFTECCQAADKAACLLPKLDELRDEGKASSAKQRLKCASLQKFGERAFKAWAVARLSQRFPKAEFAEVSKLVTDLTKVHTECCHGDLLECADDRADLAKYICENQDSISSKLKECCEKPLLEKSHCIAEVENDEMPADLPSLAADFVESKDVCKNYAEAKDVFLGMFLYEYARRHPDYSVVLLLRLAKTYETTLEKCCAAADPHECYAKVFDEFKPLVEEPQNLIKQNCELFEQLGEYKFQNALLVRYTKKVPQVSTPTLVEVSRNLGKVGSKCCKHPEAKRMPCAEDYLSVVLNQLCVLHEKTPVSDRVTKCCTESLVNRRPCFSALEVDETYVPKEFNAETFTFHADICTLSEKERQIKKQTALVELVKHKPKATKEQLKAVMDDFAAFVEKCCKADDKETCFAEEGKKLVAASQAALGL

| Compound | relaxivity r1 [1] | F^2 (Lipari-Szabo order parameter) [2] | ΔH^‡ (activation energy for water exchange) [2] | Δ^2 (transient zero field splitting parameter) [2] | τv (correlation time of transient ZFS modulation) [2] |
| --- | --- | --- | --- | --- | --- |
| O=C([O-])CN(CCN(CC(=O)[O-])CC(=O)O)CCN(CC(=O)[O-])CC(=O)O.[Gd+3] [Gd-DTPA] | ~4 mM⁻¹ s⁻¹ |  |  |  |  |
| Gd1b |  | 0.46 (0.01) | 42.3 (4.2) kJ/mol | 3.39 (0.12) 10^18 s^-2 | 22 (3) ps |
